17 compounds from ChEMBL document CHEMBL1125609, “Nucleosides and nucleotides. 97. Synthesis of new broad spectrum antineoplastic nucleosides, 2'-deoxy-2'-methylidenecytidine (DMDC) and its derivatives” (J Med Chem, 1991) can be followed below.

The test system of one assay is L1210. The assay is described as follows: In vitro cytotoxic activity against Murine leukemia L1210 cells. It counts as functional, cell-based. Conditions: Mus musculus. In short, it runs like this: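 L1210 murine leukemia cells seeded at 1 × 10⁴/well, exposed with or without compound for 72 h; MTT then added and OD 570 nm read. % inhibition = [1 − OD sample/OD control] × 100; IC50 (μg/mL) taken as concentration giving 50% growth inhibition.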

The subject of assay [1] is KATO III stomach cancer cell line. The experiment in a line: In vitro inhibitory activity against Human gastric carcinoma (KATO III) cell line. It counts as functional, cell-based. Summed up: (§1)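 Each tumor cell line seeded at 1 × 10⁴/well and incubated with or without compound for 72 h; growth measured by MTT reduction, OD 570 nm, % inhibition relative to untreated control wells. IC50 (μg/mL) is the concentration giving 50% inhibition of cell growth.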

In another assay the test system is PC-13. The assay is described as follows: In vitro inhibitory activity against Human lung large-cell carcinoma (PC-13) cell line. It counts as functional, cell-based. In short, it runs like this: as §1
The test system of the next assay is U-937. The experiment in a line: In vitro inhibitory activity against Human histiocytic lymphoma (U-937) cell line. It counts as functional, cell-based. Summed up:
as §1

A further assay has as its system HL-60. The experiment in a line: In vitro inhibitory activity against Human promyelocytic leukemia (HL-60) cell line. It counts as functional, cell-based. In short, it runs like this:
as §1

A further assay concerns PC10. The assay is described as follows: In vitro inhibitory activity against Human lung squamous cell carcinoma (PC-10) cell line. The assay is classed as functional, cell-based. Summed up: as §1
The next assay deals with MOLT-4. The assay is described as follows: In vitro inhibitory activity against Human T-cell acute lymphoblastic leukemia (MOLT-4) cell line. The assay is classed as functional, cell-based. Summed up:
as §1

A further assay relates to B16. The experiment in a line: In vitro inhibitory activity against Mouse melanoma (B16) cell line. The assay is classed as functional, cell-based. Summed up:
as §1

The test system of the next assay is P-36 (Homo sapiens). The experiment in a line: In vitro inhibitory activity against Human melanoma (P-36) cell line.
The test system of the next assay is KB. The experiment in a line: In vitro inhibitory activity against Human oral epidermoid carcinoma (KB) cell line. The assay is classed as functional, cell-based. Summed up: as §1
The test system of another assay is T-24. The experiment in a line: In vitro inhibitory activity against Human bladder transitional-cell carcinoma (T-24) cell line. It counts as functional, cell-based. Summed up:
as §1

The test system of the next assay is PC-14. The assay is described as follows: In vitro inhibitory activity against Human lung adenocarcinoma (PC-14) cell line. The assay is classed as functional, cell-based. In short, it runs like this:
as §1

For assay [2], the system named is Lewis lung carcinoma cell line. The assay is described as follows: In vitro inhibitory activity against Mouse Lewis lung carcinoma (3LL) cell line. It counts as functional, cell-based. Summed up:
as §1

A further assay has as its system TE-2. The assay is described as follows: In vitro inhibitory activity against Human esophagus adenocarcinoma (TE-2) cell line. It counts as functional, cell-based. In short, it runs like this:
as §1

Another assay has as its system SW480. The assay is described as follows: In vitro inhibitory activity against Human colon adenocarcinoma (SW-480) cell line. It counts as functional, cell-based. In short, it runs like this:
as §1

In the next assay the test system is PC-6. The experiment in a line: In vitro inhibitory activity against Human lung small-cell carcinoma (PC-6) cell line. The assay is classed as functional, cell-based. Summed up: as §1
The test system of the next assay is CCRF-CEM. The experiment in a line: In vitro inhibitory activity against Human T-cell acute lymphoblastoid leukemia (CCRF CEM) cell line. The assay is classed as functional, cell-based. Summed up: as §1

Values after ≈ are worked out from the molar mass of the structure shown.

Usually IC50 stands for the concentration needed to halve the response being measured. Read a high IC50 as lower potency. For `C=C1[C@H](n2ccc(=O)[nH]c2=O)O[C@H](CO)[C@H]1O`, the IC50 in the assay with L1210 is greater than 100 µg/mL.

With `C=C1C(n2cc(I)c(N)nc2=O)O[C@H](CO)[C@@H]1O` (stereo partly drawn), the IC50 in the assay with L1210 was greater than 100 µg/mL.

`C=C1C(n2cc(Br)c(=O)[nH]c2=O)O[C@H](CO)[C@@H]1O` (stereo partly drawn) had an IC50 in the assay on L1210 greater than 100 µg/mL.

In the assay on L1210, `C=C1C(n2cc(C)c(=O)[nH]c2=O)O[C@H](CO)[C@@H]1O` (stereo partly drawn) came in with an IC50 of 50 µg/mL (≈ 197 µM).

As for `C=C1C(n2cc(C)c(N)nc2=O)O[C@H](CO)[C@@H]1O` (stereo partly drawn), the IC50 in assay [1] was greater than 100 µg/mL; in the assay on PC-13, greater than 100 µg/mL; in the assay with U-937, greater than 10 µg/mL; with HL-60 it was 3 µg/mL (≈ 11.8 µM); with PC10 it was greater than 100 µg/mL; with MOLT-4 it was greater than 100 µg/mL. Also, the IC50 was greater than 100 µg/mL in the assay on B16; greater than 100 µg/mL with P-36 (Homo sapiens); greater than 100 µg/mL with KB; greater than 100 µg/mL in the assay with T-24; 58 µg/mL (≈ 229 µM) with L1210; greater than 100 µg/mL in the assay with PC-14. For the same compound, the IC50 in [2] is greater than 100 µg/mL; in the assay with TE-2, greater than 100 µg/mL; in the assay with SW480, greater than 100 µg/mL; with PC-6 it was greater than 100 µg/mL; in the assay on CCRF-CEM, greater than 1 µg/mL.

With `C=C1C(n2cc(CC)c(N)nc2=O)O[C@H](CO)[C@@H]1O` (stereo partly drawn), in the assay with L1210, the IC50 is greater than 100 µg/mL.

Regarding `C=C1C(n2cc(F)c(N)nc2=O)O[C@H](CO)[C@@H]1O` (stereo partly drawn), the IC50 in assay [1] was 8.3 µg/mL (≈ 32.3 µM); in the assay on PC-13, 1.4 µg/mL (≈ 5.44 µM); with U-937 it was 0.4 µg/mL (≈ 1.56 µM); in the assay on HL-60, 0.053 µg/mL (≈ 0.206 µM); in the assay on PC10 it was greater than 100 µg/mL; in the assay with MOLT-4, 0.03 µg/mL (≈ 0.117 µM). Also, the half-maximal inhibitory concentration (IC50) in the assay with B16 was 9.2 µg/mL (≈ 35.8 µM); with P-36 (Homo sapiens) it was 0.25 µg/mL (≈ 0.972 µM); with KB, 1.4 µg/mL (≈ 5.44 µM); in the assay with T-24, 0.94 µg/mL (≈ 3.65 µM); in the assay on L1210, 0.33 µg/mL (≈ 1.28 µM); in the assay on PC-14, greater than 100 µg/mL. Further, the IC50 in assay [2] was determined as 22 µg/mL (≈ 85.5 µM); with TE-2, 1.8 µg/mL (≈ 7 µM); with SW480, 4.4 µg/mL (≈ 17.1 µM); with PC-6, 16 µg/mL (≈ 62.2 µM); in the assay on CCRF-CEM it was 0.1 µg/mL (≈ 0.389 µM).

In the case of `C=C1C(n2cc(CC)c(=O)[nH]c2=O)O[C@H](CO)[C@@H]1O` (stereo partly drawn), in the assay with L1210, the IC50 is greater than 100 µg/mL.

Take `C=C1C(n2cc(F)c(=O)[nH]c2=O)O[C@H](CO)[C@@H]1O` (stereo partly drawn): in the assay with L1210, the IC50 was greater than 100 µg/mL.

`O=c1[nH]cc(F)c(=O)[nH]1` [FLUOROURACIL]: the IC50 in assay [1] is 3.7 µg/mL (≈ 28.4 µM); in the assay with U-937, 3.5 µg/mL (≈ 26.9 µM); with HL-60 it was 1.3 µg/mL (≈ 9.99 µM); with PC10, greater than 100 µg/mL; in the assay with B16, 2.6 µg/mL (≈ 20 µM); in the assay on P-36 (Homo sapiens) it was 10.7 µg/mL (≈ 82.3 µM). In addition, the IC50 in the assay on KB stood at 12.1 µg/mL (≈ 93 µM); in the assay on PC-14 it was 10 µg/mL (≈ 76.9 µM).

In the assay with L1210, `C=C1C(n2cc(Cl)c(=O)[nH]c2=O)O[C@H](CO)[C@@H]1O` (stereo partly drawn) came in with an IC50 greater than 100 µg/mL.

`C=C1C(n2cc(Cl)c(N)nc2=O)O[C@H](CO)[C@@H]1O` (stereo partly drawn) showed an IC50 in the assay with L1210 greater than 100 µg/mL.

`C#Cc1cn(C2O[C@H](CO)[C@H](O)C2=C)c(=O)[nH]c1=O` (stereo partly drawn) gave an IC50 in the assay with L1210 greater than 100 µg/mL.

`C=C1C(n2cc(I)c(=O)[nH]c2=O)O[C@H](CO)[C@@H]1O` (stereo partly drawn): the IC50 in the assay with L1210 was greater than 100 µg/mL.

For `C=C1C(n2cc(Br)c(N)nc2=O)O[C@H](CO)[C@@H]1O` (stereo partly drawn), the IC50 in the assay on L1210 is greater than 100 µg/mL.

`C=C1C(n2ccc(N)nc2=O)O[C@H](CO)[C@@H]1O` (stereo partly drawn): the IC50 in [1] was 8.3 µg/mL (≈ 34.7 µM); with PC-13, 1 µg/mL (≈ 4.18 µM); in the assay on U-937, 0.44 µg/mL (≈ 1.84 µM); in the assay on HL-60, 0.04 µg/mL (≈ 0.167 µM); with PC10, greater than 100 µg/mL; in the assay with MOLT-4, 0.041 µg/mL (≈ 0.171 µM). Moreover, the IC50 is 3 µg/mL (≈ 12.5 µM) in the assay with B16; 0.36 µg/mL (≈ 1.5 µM) with P-36 (Homo sapiens); 1.4 µg/mL (≈ 5.85 µM) in the assay on KB; 1.1 µg/mL (≈ 4.6 µM) with T-24; 0.37 µg/mL (≈ 1.55 µM) with L1210; greater than 100 µg/mL in the assay with PC-14. Also, the IC50 is 16 µg/mL (≈ 66.9 µM) in assay [2], 39 µg/mL (≈ 163 µM) in the assay on PC-6 and 0.067 µg/mL (≈ 0.28 µM) with CCRF-CEM.

Take `Nc1ccn([C@@H]2O[C@H](CO)[C@@H](O)[C@@H]2O)c(=O)n1` [CYTARABINE]: the IC50 is greater than 100 µg/mL in [1]; greater than 100 µg/mL with PC-13; 0.46 µg/mL (≈ 1.89 µM) in the assay on U-937; greater than 0.1 µg/mL in the assay on HL-60; greater than 100 µg/mL in the assay on PC10; 0.24 µg/mL (≈ 0.987 µM) in the assay with B16. The IC50 in the assay on P-36 (Homo sapiens) is 11.1 µg/mL (≈ 45.6 µM); in the assay with KB it was 30.5 µg/mL (≈ 125 µM); in the assay on T-24 it was 0.5 µg/mL (≈ 2.06 µM); with PC-14 it was greater than 100 µg/mL; with TE-2 it was greater than 100 µg/mL; with SW480 it was greater than 100 µg/mL. In addition, the IC50 with PC-6 was 50 µg/mL (≈ 206 µM); in the assay with CCRF-CEM, 0.32 µg/mL (≈ 1.32 µM).
